Assay results: ChEMBL document CHEMBL3576826, “New Monocyclic, Bicyclic, and Tricyclic Ethynylcyanodienones as Activators of the Keap1/Nrf2/ARE Pathway and Inhibitors of Inducible Nitric Oxide Synthase” (J Med Chem, 2015)

Key:
[1] = biological target: Kelch-like ECH-associated protein 1/Nuclear factor erythroid 2-related factor 2 (Mus musculus) (UniProt Q60795+Q9Z2X8); assay: Activation of Keap1/Nrf2/ARE pathway in mouse Hepa-1c1c7 cells assessed as double induction of NQO1 specific activity after 48 hrs by bicinchoninic acid assay; assay type: cell-based
Procedure, shortened: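 Hepa1c1c7 cells, 10000 per well, grown 24 h, then exposed to increasing concentrations for 48 h. Lysed; protein by BCA assay; NQO1 specific activity measured. CD = concentration doubling NQO1 specific activity, used as inducer potency. Eight replicate wells per concentration; SD 5–10%.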

[2] = biological target: T1, Nitric oxide synthase, inducible (Mus musculus, UniProt P29477); assay: Inhibition of iNOS in LPS-stimulated mouse RAW264.7 cells assessed as inhibition of nitric oxide production after 48 hrs by Griess assay; assay type: cell-based
T1 sequence (P29477 whole entry): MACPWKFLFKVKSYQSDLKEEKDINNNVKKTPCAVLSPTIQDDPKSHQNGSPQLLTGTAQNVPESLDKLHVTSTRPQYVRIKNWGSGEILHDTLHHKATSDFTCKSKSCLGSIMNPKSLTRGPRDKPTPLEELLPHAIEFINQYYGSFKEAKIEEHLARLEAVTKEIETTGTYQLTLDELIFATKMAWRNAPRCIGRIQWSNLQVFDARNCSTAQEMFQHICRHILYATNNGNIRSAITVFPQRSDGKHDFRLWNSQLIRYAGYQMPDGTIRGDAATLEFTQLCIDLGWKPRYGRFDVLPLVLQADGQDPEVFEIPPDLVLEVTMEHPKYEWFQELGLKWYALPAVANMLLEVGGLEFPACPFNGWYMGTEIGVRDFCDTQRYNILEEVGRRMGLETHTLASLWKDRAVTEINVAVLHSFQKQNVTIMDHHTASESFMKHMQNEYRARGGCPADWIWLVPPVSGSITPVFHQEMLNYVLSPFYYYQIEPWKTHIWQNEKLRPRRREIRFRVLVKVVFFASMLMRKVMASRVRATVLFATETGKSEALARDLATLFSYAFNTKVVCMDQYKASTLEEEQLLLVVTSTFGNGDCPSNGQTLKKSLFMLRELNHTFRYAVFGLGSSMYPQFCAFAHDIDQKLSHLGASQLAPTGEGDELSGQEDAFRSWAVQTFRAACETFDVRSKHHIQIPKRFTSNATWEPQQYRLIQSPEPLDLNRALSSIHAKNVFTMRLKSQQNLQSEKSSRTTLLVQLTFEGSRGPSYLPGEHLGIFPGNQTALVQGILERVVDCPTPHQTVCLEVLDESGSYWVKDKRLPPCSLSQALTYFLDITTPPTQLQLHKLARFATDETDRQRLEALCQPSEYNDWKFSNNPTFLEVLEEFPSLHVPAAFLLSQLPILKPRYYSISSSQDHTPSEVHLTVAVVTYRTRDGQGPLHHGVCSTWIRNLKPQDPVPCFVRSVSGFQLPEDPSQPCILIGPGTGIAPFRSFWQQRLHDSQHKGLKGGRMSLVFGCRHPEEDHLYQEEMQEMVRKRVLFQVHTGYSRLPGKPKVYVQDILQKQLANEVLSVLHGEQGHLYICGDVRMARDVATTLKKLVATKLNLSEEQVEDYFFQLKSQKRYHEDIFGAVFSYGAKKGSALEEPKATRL

Kelch-like ECH-associated protein 1/Nuclear factor erythroid 2-related factor 2 (Mus musculus), sequence (Q60795 whole entry, looked up): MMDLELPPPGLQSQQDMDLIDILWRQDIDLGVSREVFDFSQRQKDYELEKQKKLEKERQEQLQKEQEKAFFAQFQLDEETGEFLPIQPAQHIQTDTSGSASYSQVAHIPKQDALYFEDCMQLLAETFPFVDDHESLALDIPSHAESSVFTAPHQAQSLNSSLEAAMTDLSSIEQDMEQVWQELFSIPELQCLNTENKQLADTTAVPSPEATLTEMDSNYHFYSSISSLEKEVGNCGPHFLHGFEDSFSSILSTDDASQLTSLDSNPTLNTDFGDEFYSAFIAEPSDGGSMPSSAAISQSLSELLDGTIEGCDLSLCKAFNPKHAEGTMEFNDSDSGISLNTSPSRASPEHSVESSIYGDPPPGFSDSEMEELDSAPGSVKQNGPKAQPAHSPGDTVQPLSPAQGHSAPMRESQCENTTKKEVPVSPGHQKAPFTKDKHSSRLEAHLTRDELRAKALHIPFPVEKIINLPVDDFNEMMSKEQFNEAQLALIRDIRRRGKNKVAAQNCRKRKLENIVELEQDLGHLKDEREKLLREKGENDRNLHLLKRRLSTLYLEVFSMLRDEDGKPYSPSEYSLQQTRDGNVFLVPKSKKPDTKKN
Kelch-like ECH-associated protein 1/Nuclear factor erythroid 2-related factor 2 (Mus musculus), sequence (Q9Z2X8 whole entry, looked up): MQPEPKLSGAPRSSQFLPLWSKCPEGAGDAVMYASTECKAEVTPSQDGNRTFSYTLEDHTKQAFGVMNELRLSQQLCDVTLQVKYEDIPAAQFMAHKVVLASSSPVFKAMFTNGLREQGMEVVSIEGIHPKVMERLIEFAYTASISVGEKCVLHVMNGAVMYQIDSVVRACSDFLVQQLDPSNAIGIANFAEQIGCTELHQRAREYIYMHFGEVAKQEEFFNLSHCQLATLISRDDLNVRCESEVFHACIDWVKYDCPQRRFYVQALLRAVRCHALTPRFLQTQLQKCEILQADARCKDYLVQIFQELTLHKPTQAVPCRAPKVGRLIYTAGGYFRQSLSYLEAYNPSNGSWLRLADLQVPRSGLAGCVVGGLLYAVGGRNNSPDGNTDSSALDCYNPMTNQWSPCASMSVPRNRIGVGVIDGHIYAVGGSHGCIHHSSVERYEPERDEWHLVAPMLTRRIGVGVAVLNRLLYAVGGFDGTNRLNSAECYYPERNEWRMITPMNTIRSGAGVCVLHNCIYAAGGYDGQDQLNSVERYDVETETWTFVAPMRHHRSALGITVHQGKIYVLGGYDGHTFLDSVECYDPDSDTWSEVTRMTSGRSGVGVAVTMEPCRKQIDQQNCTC

Compound | CD [1] | IC50 ([2]; raw264.7) | IC50 [2]
C#CC12C=C(C#N)C(=O)C=C1c1c(Cl)cccc1CC2 (stereo not drawn) | 900 nM |  | 
C#CC1(CC)C=CC(=O)C(C#N)=C1 (stereo not drawn) | 42 nM |  | 
C#CC12C=C(C#N)C(=O)C=C1c1ccccc1CC2 (stereo not drawn) | 150 nM |  | 
C#CC12C=C(C#N)C(=O)C=C1c1c(C)cccc1CC2 (stereo not drawn) | 1800 nM | 940 nM | 
CC1(C)CC[C@]2(C(=O)O)CC[C@]3(C)[C@H](C(=O)C=C4[C@@]5(C)C=C(C#N)C(=O)C(C)(C)[C@@H]5CC[C@]43C)[C@@H]2C1 [BARDOXOLONE] | 2.3 nM | 23 nM | 
C#CC12C=C(C#N)C(=O)C=C1c1ccccc1C2 (stereo not drawn) | 41 nM | 380 nM | 
C#CC12C=C(C#N)C(=O)C=C1CCC2 (stereo not drawn) | 56 nM | 160 nM | 
C#CC1(C)C=C(C#N)C(=O)c2ccccc21 (stereo not drawn) | 220 nM |  | 
C#CC12C=C(C#N)C(=O)C=C1c1c(Br)cccc1CC2 (stereo not drawn) | 1300 nM | 650 nM | 
C#CC1(C=C)C=CC(=O)C(C#N)=C1 (stereo not drawn) | 20 nM | 16 nM | 
C#CC12C=C(C#N)C(=O)C=C1C(C)(C)CC2 (stereo not drawn) | 100 nM | 200 nM | 
C[S+]([O-])CCCCN=C=S (stereo not drawn) [SULFORAPHANE] | 200 nM |  | 400 nM
C#CC1(C)C=CC(=O)C(C#N)=C1 (stereo not drawn) | 21 nM | 18 nM | 
C#C[C@]12C=C(C#N)C(=O)C=C1[C@@]1(C)C=C(C#N)C(=O)C(C)(C)[C@@H]1CC2 (racemic) | 0.9 nM | 1 nM | 
C#CC12C=C(C#N)C(=O)C=C1c1c(Cl)cccc1C2 (stereo not drawn) | 130 nM | 800 nM | 
C#CC1(C#C)C=CC(=O)C(C#N)=C1 | 180 nM | 210 nM | 
